Experimental data pooled from the literature.
Protocols differ between the studies behind these lines.
TOP2A: DNA topoisomerase 2-alpha (TOP2A, Homo sapiens, UniProt P11388)
DHFR: Dihydrofolate reductase (DHFR, Homo sapiens, UniProt P00374)
HTR2B: 5-hydroxytryptamine receptor 2B (HTR2B, Homo sapiens, UniProt P41595)
FAAH: Fatty-acid amide hydrolase 1 (FAAH, Homo sapiens, UniProt O00519)

SMILES	target	effect on	mode	method	IC50 [µM]
Cc1nc(CSc2nc(SCc3cc(F)cc(C(F)(F)F)c3)nc(=O)[nH]2)cs1	TOP2A	enzyme activity	inhibitor	–	55
Nc1nc(N)c(OCCCOc2ccccc2CCC(=O)O)c(-c2ccc(C(F)(F)F)cc2)n1	DHFR	enzyme activity	inhibitor	–	> 5
S=C(NN=Cc1ccc(N2CCCCC2)cc1)Nc1ccc(Br)cc1	DHFR	enzyme activity	inhibitor	–	26.1
O=c1nc(SCc2ccc(C(F)(F)F)cc2)nc(SCc2ccc3sccc3c2)[nH]1	TOP2A	enzyme activity	inhibitor	–	16.3
CC1CC2CN(C(C)C(=O)c3c[nH]c4ccccc34)CCN2C1 (stereo not drawn)	HTR2B	calcium signal	antagonist	–	2.25
O=[N+]([O-])c1ccc(NC(=S)NN=Cc2ccc(N3CCCCC3)cc2)cc1	DHFR	enzyme activity	inhibitor	–	16.2
O=C(Nc1ccc(-c2ccc3ccccc3n2)cc1)C1CCN(S(=O)(=O)c2ccccc2Cl)CC1	FAAH	enzyme activity	inhibitor	fluorescence	0.0035
O=c1nc(SCc2cc(F)cc(C(F)(F)F)c2)nc(SCc2cccc(C(F)(F)F)c2)[nH]1	TOP2A	enzyme activity	inhibitor	–	14.5
O=C(Nc1ccc(-c2ccc3cccnc3c2)cc1)C1CCN(S(=O)(=O)c2ccccc2Cl)CC1	FAAH	enzyme activity	inhibitor	fluorescence	0.0105
O=c1nc(SCc2cc(F)cc(C(F)(F)F)c2)nc(SCc2ccc3ncsc3c2)[nH]1	TOP2A	enzyme activity	inhibitor	–	36.3
O=C(C=Cc1ccc(O)c(O)c1)OCCc1ccccc1	DHFR	enzyme activity	inhibitor	absorbance	11.5
O=c1nc(SCc2cc(F)cc(C(F)(F)F)c2)nc(SCc2ccc3ccccc3n2)[nH]1	TOP2A	enzyme activity	inhibitor	–	18.6
S=C(NCc1ccccc1)NN=Cc1ccc(N2CCCCC2)cc1	DHFR	enzyme activity	inhibitor	–	31.3
O=C(C=Cc1ccc(O)c(O)c1)OCc1ccccc1	DHFR	enzyme activity	inhibitor	absorbance	12.6
Cc1[nH]c2ccccc2c1C(=O)C(C)N1CCC(c2nccn2C)C1 (stereo not drawn)	HTR2B	calcium signal	antagonist	–	0.0369
COc1ccc(NC(=S)NN=Cc2ccc(N3CCCCC3)cc2)cc1	DHFR	enzyme activity	inhibitor	–	44.6
Cc1[nH]c2ccccc2c1SCCNC(=O)CN1CCC(C)C1 (stereo not drawn)	HTR2B	calcium signal	antagonist	–	3.68
Cc1ccccc1NC(=O)C=Cc1ccc(O)c(O)c1	DHFR	enzyme activity	inhibitor	absorbance	1.1
CN(C(=O)c1cn[nH]n1)C1CCN(CCc2cccc(Cl)c2Cl)C1 (stereo not drawn)	HTR2B	calcium signal	antagonist	–	5.53
O=c1cc(-c2ccc(O)cc2)oc2c([C@@H]3OC[C@H](O)[C@H](O)[C@H]3O)c(O)c([C@@H]3O[C@H](CO)[C@@H](O)[C@H](O)[C@H]3O)c(O)c12	Calcium/calmodulin-dependent protein kinase type II subunit alpha (CAMK2A, Homo sapiens, UniProt Q9UQM7)	enzyme activity	inhibitor	–	86.1
O=[N+]([O-])c1cccc(NC(=S)NN=Cc2ccc(N3CCCCC3)cc2)c1	DHFR	enzyme activity	inhibitor	–	13.7
Nc1ccccc1OC(=O)C=Cc1ccc(O)c(O)c1	DHFR	enzyme activity	inhibitor	absorbance	16.9
Oc1cc(CN2CCN3CCCCC3C2)c2ccccc2c1 (stereo not drawn)	HTR2B	calcium signal	antagonist	–	0.586
S=C(NN=Cc1ccc(N2CCCCC2)cc1)Nc1cccc(Br)c1	DHFR	enzyme activity	inhibitor	–	30.2
Cc1[nH]c2ccccc2c1SCCNC(=O)C1NCCC1C1CC1 (stereo not drawn)	HTR2B	calcium signal	antagonist	–	5.36
S=C(NN=Cc1ccc(N2CCCCC2)cc1)NC1CCCCC1	DHFR	enzyme activity	inhibitor	–	41.2
O=C1CC(CCNCc2ccc(-c3cccc(Br)c3)o2)CN1 (stereo not drawn)	HTR2B	calcium signal	antagonist	–	8.62
Fc1ccc(NC(=S)NN=Cc2ccc(N3CCCCC3)cc2)cc1	DHFR	enzyme activity	inhibitor	–	24.6
O=C(Nc1ccc(-c2cccc3ncccc23)cc1)C1CCN(S(=O)(=O)c2ccccc2Cl)CC1	FAAH	enzyme activity	inhibitor	fluorescence	0.0196
Cc1cccc(C(CO)N2CCN(Cc3cc(O)ccc3Cl)CC2)c1 (stereo not drawn)	HTR2B	calcium signal	antagonist	–	0.691
